Measured values pooled from the literature.
Compare with care: the assays were run in different laboratories.
Target: Serine/threonine-protein kinase 36 (STK36, Homo sapiens, UniProt Q9NRP7)
One construct used (Q9NRP7 1-1315): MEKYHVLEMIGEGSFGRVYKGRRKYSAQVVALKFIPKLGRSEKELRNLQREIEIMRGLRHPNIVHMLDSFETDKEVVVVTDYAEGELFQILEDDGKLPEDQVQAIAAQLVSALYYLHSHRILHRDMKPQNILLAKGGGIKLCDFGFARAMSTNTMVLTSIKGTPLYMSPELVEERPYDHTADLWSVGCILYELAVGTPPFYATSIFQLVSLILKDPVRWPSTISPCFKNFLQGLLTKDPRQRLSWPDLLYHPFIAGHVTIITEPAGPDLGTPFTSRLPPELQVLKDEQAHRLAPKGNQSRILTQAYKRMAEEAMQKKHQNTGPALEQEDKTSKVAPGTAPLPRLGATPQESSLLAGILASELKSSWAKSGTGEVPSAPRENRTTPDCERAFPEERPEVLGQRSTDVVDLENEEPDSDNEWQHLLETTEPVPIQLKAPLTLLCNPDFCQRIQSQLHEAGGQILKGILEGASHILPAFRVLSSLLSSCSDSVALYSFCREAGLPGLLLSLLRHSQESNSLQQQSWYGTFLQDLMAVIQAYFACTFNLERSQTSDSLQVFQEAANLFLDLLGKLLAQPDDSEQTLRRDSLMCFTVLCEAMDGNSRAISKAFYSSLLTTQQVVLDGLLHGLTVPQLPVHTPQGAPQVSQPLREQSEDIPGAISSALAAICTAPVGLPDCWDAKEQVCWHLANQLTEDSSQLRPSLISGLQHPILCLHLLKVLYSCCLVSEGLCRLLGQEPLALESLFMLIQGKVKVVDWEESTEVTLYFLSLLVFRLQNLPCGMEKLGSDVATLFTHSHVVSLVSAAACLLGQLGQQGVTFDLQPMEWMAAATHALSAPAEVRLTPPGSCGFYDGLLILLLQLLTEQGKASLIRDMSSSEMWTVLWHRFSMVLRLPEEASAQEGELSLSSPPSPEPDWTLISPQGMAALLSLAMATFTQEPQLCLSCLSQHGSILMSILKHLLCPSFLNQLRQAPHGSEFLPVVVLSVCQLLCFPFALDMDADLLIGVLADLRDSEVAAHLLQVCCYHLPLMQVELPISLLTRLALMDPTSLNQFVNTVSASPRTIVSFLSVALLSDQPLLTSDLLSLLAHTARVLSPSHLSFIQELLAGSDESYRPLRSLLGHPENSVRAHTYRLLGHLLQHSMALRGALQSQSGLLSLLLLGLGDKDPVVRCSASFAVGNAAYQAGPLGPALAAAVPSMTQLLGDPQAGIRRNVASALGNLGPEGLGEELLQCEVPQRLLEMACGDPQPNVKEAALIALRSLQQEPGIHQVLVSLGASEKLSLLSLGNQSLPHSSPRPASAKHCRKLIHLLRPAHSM

SMILES	test	setting	remaining binding [%]
CNCc1ccccc1-c1csc([C@H](C)Nc2nc(C)nc3cc(OC)c(OC)cc23)c1	cell-free assay, competition with immobilised ligand	1 µM	100
CN(CCCC(F)(F)F)c1nccc(-c2cnn3ncccc23)n1	binding	1 µM	92
CNC(=O)[C@@H]1CC[C@@H](n2c(-c3ccc4cnccc4c3)nc3ccc(C(=O)NCc4cccc(C(N)=O)c4)cc32)C1	binding, competition with immobilised ligand	1 µM	93
C[C@@H](c1ccc(-n2cnc3c(N)ncnc32)cc1)N1CCc2nn(C)c(Cc3ccccc3)c2C1=O	binding, competition with immobilised ligand	0.1 µM	67
Cc1nc(N2CC[C@@H](O)C2)ncc1-c1cc(C(F)(F)F)cc2[nH]ncc12	binding, competition with immobilised ligand	1 µM	100
O=C(c1ccc(Nc2ncc(Cl)c(-c3cc4ccccc4s3)n2)cc1)N1CCC(N2CCCC2)CC1	binding, competition with immobilised ligand	1 µM	3.4
O=C(NCC1CCOCC1)c1n[nH]cc1NC(=O)c1c(F)cccc1F	binding, competition with immobilised ligand	1 µM	98
CS(=O)(=O)N1CCCC(NC(=O)[C@H](CCC2CCCCC2)NC(=O)c2ccc(CNc3ncnc4c3nnn4-c3ccccc3)cc2)C1 (stereo partly shown)	cell-free assay, competition with immobilised ligand	0.1 µM	97
COc1ccnn2ncc(-c3ccnc(N(C)C)n3)c12	binding	1 µM	81
CC(=O)Nc1c(C(C)=O)c(=O)n(C)c2nc(-c3ccc(Cl)cc3Cl)c(-c3ccc(Cl)cc3)cc12	cell-free assay, competition with immobilised ligand	1 µM	92
CN(C)c1nccc(-c2cnn3ncccc23)n1	binding	1 µM	100
CCN1CCN(Cc2ccc(C(=O)Nc3ccc(C)c(Oc4ccc5c(c4)CC(=O)N5)c3)cc2C(F)(F)F)CC1	binding, competition with immobilised ligand	1 µM	81
N[C@H]1CCN(c2nccc(-c3cnn4ncccc34)n2)C1	binding	1 µM	62
CN1CCN(c2cnc3c(C4CCN(C(=O)c5ccc(OC(F)(F)F)cc5N)CC4)ncnc3c2)CC1	cell-free assay, competition with immobilised ligand	1 µM	75
O=C(NCCCN1CCOCC1)c1ccc(Nc2ncc(Cl)c(-c3ccc(Cl)s3)n2)cc1	binding, competition with immobilised ligand	1 µM	6.2
CN(c1ccnc(CNc2nc(Nc3ccc4c(c3)CC(=O)N4)ncc2C(F)(F)F)n1)S(C)(=O)=O	cell-free assay, competition with immobilised ligand	1 µM	87
C[C@H]1CCN(c2nccc(-c3cnn4ncccc34)n2)C1	binding	1 µM	100
Nc1ncc2c(n1)-c1c([nH]c3ccc(C#CC4CC4)cc13)CCCC2	binding, competition with immobilised ligand	1 µM	100
CN(C)c1nccc(-c2cnc3ncccn23)n1	binding	1 µM	99
COc1ccc2c(c1)O[C@H](c1ccc(OC)c(OC)c1)C[C@@H]2NC(=O)C1(c2ccc3c(c2)OC(F)(F)O3)CC1	cell-free assay, competition with immobilised ligand	1 µM	94
c1cnn2ncc(-c3ccnc(N4CCC45COC5)n3)c2c1	binding	1 µM	76
O=C(c1ccc(Nc2nccc(-c3cc4ccccc4s3)n2)cc1)N1CCC(N2CCCC2)CC1	binding, competition with immobilised ligand	1 µM	11
